# Screening data from PubChem BioAssay.
# SENP1 inh = blocks the human SENP1 SUMO protease catalytic domain. 360,000 compounds, 0.21% hits. recombinant SENP1 catalytic domain, CyPet-SUMO1-YPet FRET cleavage. Q9P0U3. inhibition, % at 10 µM. AID 624204;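 active = inhibition at least 30% at 10 µM, raw YFP signal under a set limit, fluorescence ratio 0.5 to 1.5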
# Target sequence (Q9P0U3 419-644 limits assumed): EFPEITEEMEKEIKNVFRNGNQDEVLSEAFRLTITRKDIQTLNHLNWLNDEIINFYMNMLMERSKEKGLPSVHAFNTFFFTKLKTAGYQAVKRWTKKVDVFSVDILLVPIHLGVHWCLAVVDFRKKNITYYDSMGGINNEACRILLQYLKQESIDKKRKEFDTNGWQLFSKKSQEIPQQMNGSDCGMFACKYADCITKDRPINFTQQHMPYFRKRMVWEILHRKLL
#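 System: Recombinant human SENP1 catalytic domain, His6-tagged | Incubation: Enzyme reaction for 50 min at room temperature, dark | Medium: Tris pH 8 with BME, BSA, NP40 and catalase | Also added: 25 nM SUMO1 FRET substrate | Compound: 10 µM single point, 0.5% DMSO | Measured by: FRET fluorescence in CFP and YFP emission channels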
# MPTP block = permeability transition pore inhibition; isolated mouse mitochondria, Ca2+ swelling absorbance, 30 min; inhibition, % at 10 µM; 360,000 compounds, 1.4% hits; AID 602449;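 active = inhibition of 50% or more, scaled per plate between neutral and stimulator controls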
# EBI2 block = antagonists of human EBI2 receptor. EBI2 beta-arrestin recruitment, luminescence, 7a,25-OHC stimulated. P32249. inhibition, % at 5 µM. 360,000 compounds, 0.81% hits. AID 651636; in the data active = inhibition above about 38%;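 also: enzyme fragment complementation signal reports receptor beta-arrestin coupling in cells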
# Target sequence (P32249 whole entry, looked up, the tested form may be a part): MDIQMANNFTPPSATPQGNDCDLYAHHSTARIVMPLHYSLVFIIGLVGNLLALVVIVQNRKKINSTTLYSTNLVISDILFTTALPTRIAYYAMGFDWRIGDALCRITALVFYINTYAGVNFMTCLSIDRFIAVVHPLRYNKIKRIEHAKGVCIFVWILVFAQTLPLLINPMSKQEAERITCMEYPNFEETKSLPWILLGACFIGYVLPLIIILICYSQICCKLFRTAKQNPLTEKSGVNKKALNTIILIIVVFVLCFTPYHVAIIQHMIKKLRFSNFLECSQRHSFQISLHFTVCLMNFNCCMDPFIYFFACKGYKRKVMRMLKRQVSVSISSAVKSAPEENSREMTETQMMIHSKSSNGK
# NR3A LBD binder = modulators (binders) of human NR3A ligand-binding domain | NR3A LBD differential scanning fluorimetry, Tm shift; 0% = protein alone, 100% = glycine-bound protein | Tm shift relative to glycine control, % at 25 µM | AID 1259313 | 340,000 compounds, 2.5% hits;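 active = melting temperature shift of at least 10% of the positive control shift, at one fixed dose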
# A number is an active result; n = inactive; x = not tested or not shown. Rows were chosen to be rich in hits. Some 4.4% of all compounds tested hit in one or more screens of this group.
SMILES,SENP1 inh,MPTP block,EBI2 block,NR3A LBD binder
COc1cc(CNCCN2CCOCC2)ccc1OCc1ccc(Cl)cc1,n,n,n,n
O=c1[nH]c(NNC(=S)NCc2ccccc2)nc2c1C1(CCCCC1)Cc1ccccc1-2,n,n,n,26
O=c1c(Cc2ccc(Cl)cc2Cl)c(O)ccn1Cc1ccc(Cl)cc1,n,n,n,22
O=[N+]([O-])c1ccccc1N/N=C/c1c[nH]c2ccccc12,n,n,n,16
COc1cc(NC(=O)c2nccn2C)cc(C(=O)Nc2cccc(C(F)(F)F)c2)c1,n,n,n,n
CC(=O)c1ccc(S(=O)(=O)N2CCN(C(=O)c3ccc(-n4nc(C)c(Cl)c4C)cc3)CC2)cc1,n,n,n,n
CCN(CC)CCNC(=O)C(Oc1ccccc1)Oc1ccccc1,n,n,n,31
Nc1nonc1-n1nnc(C(=O)N/N=C/c2ccncc2)c1CSc1ccccc1,n,n,n,11
O=C1N=c2ccccc2=C1c1sc(=S)n(CC2CCCO2)c1O (stereo not drawn),n,n,n,15.2
CCOC(=O)CN1C(c2ccc(O)cc2)Nc2ccc(Br)cc2C1c1ccccc1 (stereo not drawn),n,n,n,19.5
O=C(Cc1ccc(S(=O)(=O)N2CCOCC2)s1)N1CCN(S(=O)(=O)c2ccccc2[N+](=O)[O-])CC1,n,n,n,n
O=C1C(Cc2ccccc2)Nc2ncnc(N3CCN(c4ccccc4)CC3)c2N1Cc1ccccc1 (stereo not drawn),n,n,n,n
O=C(c1ccc(C(F)(F)F)cc1)N1CCN(S(=O)(=O)c2ccc3c(c2)OCCCO3)CC1,n,n,51,n
O=C(CN1CCN(S(=O)(=O)c2ccc(Br)cc2)CC1)N/N=C/c1ccco1,n,n,n,n
Cc1cccc2cc(CN(Cc3ccc(F)cc3)C(=O)N(C)C)c3nnnn3c12,n,n,n,12
Cc1ccc(/C=N/NC(=O)c2nnn(-c3nonc3N)c2CSc2ccccc2)s1,n,n,n,30
CC(C)C[C@H]1CNC(=S)N1C[C@H]1CCCN1C[C@H](Cc1ccc(O)cc1)N1C[C@H](Cc2ccccc2)N(CCc2ccccc2)C1=S,n,n,n,x
Cc1cc(C(F)F)nn1CC(=O)N1CCSCC1,n,n,n,n
Cc1ccc2c(c1)N(CCC(=O)NCc1ccccn1)C(=O)CO2,n,n,n,41.8
CC(CN1CCN(CCOCCO)CC1)CN1c2ccccc2Sc2ccc(Cl)cc21 (stereo not drawn),n,n,n,x
COc1cccc(OC)c1C(=O)Nc1nc(COc2ccccc2)cs1,n,n,n,23
O=S(=O)(Nc1ccccc1Cl)c1ccc(NS(=O)(=O)c2cccs2)cc1,n,n,n,n
CCCCN(C(=O)C(C)Oc1ccc(Cl)cc1)c1c(N)n(CCCC)c(=O)[nH]c1=O (stereo not drawn),n,n,n,n
Cc1ccn(CCC(=O)Nc2ccc(-c3ccno3)cc2)n1,n,n,n,n
COCCOC(=O)c1c(C)oc2ccc(NS(=O)(=O)c3cccs3)cc12,n,n,n,n
SMILES,SENP1 inh,MPTP block,EBI2 block,NR3A LBD binder
Cc1cc([N+](=O)[O-])c2[nH]c(C(=O)N/N=C/c3ccccc3C(=O)O)c(-c3ccccc3)c2c1,n,n,n,29.2
Cc1nc(NC(=O)c2ccco2)sc1C(=O)Nc1ccc(Br)cc1,n,n,n,15
CCN(CC)C(=O)Cn1cc(C(=O)C(=O)N2CCN(C)CC2)c2ccccc21,n,n,n,n
CCCc1nc2sc3ccccc3c(=O)c2c(=O)n1Cc1ccc(OC)cc1,n,n,n,14.6
CCCc1cc(=O)oc2c(C)c(OC3CCCCC3=O)ccc12 (stereo not drawn),n,n,n,n
CCS(=O)(=O)c1ncc(Cl)c(C(=O)Nc2ccc(S(=O)(=O)N3CCCC(C)C3)cc2)n1 (stereo not drawn),n,n,50.2,n
Cc1ccc2nc(SCC(=O)c3c[nH]c4ccccc34)[nH]c2c1,n,n,n,15
COc1cc(/C=C/C(O)=C/C(=O)/C=C/c2ccc(O)cc2)ccc1O,n,n,n,23
CC1=NN(C(N)=S)C(=O)C1N=Nc1ccc(C)c(Br)c1 (stereo not drawn),n,n,n,12
CCSCC(C)(C)n1[nH]c2ccccc2c1=O,n,n,n,x
COc1ccc(-n2c(=S)[nH]c3cc(C(=O)Nc4ccc(C)c(F)c4)ccc3c2=O)c(OC)c1,n,n,n,13.3
CN1c2ccsc2C(O)=C(C(=S)Nc2ccc(F)c(Cl)c2)S1(=O)=O,n,n,n,26.0
C[C@H]1CN(C2CCCCC2)C(=O)[C@@H]1CC(=O)Nc1ccc(Br)cc1,n,n,n,x
CCN(CC)CCNC(=O)c1ccccc1N,n,n,n,n
Nc1ccc2c(c1)C(=O)c1cc(Cl)c(Cl)cc1-2,n,n,n,41
C[C@@H]1Cn2cnc(C(=O)Nc3cccc(Cl)c3)c2C(=O)N1,n,n,n,x
Nc1[nH]c2cc([N+](=O)[O-])ccc2c1-c1ccccn1,n,n,n,31
COc1ccc(Br)c(C(=O)OCC(=O)Nc2cc(C)on2)c1,n,n,n,x
Cc1ccnc(NC(=O)CCC2COc3ccccc3O2)c1 (stereo not drawn),n,n,n,n
Cc1ccc2[nH]c(C(=O)N3CCCCC3)cc2c1,n,n,n,n
CCOC(=O)c1ccc(NC(=O)CCNS(=O)(=O)c2cc(Br)cnc2N)cc1,n,n,n,15
CCCCc1ccc(-n2c(Cc3cccs3)n[nH]c2=S)cc1,n,n,n,n
CCOc1ccccc1NC(=O)Nc1ccccn1,n,n,n,n
O=C(NCCC1=CCCCC1)C(=O)NCc1ccccc1,n,n,n,n
CN1C(=O)[C@@H]2[C@@H]3C[C@@H]([C@H]4ON=C(c5ccccc5OCC#N)[C@@H]34)[C@@H]2C1=O,n,n,n,n
SMILES,SENP1 inh,MPTP block,EBI2 block,NR3A LBD binder
O=C(CSc1nnc(NC(=O)c2ccco2)s1)Nc1cccc(F)c1,n,n,n,28
COc1cc(CC(=O)OCC(=O)NC2CCCCC2C)cc(OC)c1OC (stereo not drawn),n,n,n,n
COc1ccc(Nc2nnc(SCC(=O)N(CC(C)C)C3CCS(=O)(=O)C3)s2)cc1 (stereo not drawn),n,n,n,x
Cc1scc(C(=O)N/N=C/c2ccc(OCC(C)C)cc2)c1C,n,n,n,n
CC(=O)c1c(C)[nH]c(C(=O)Nc2cccc(C#N)c2)c1C,n,n,n,n
Cc1ccc(-n2nc3ccc(NC(=O)c4cccc([N+](=O)[O-])c4C)cc3n2)cc1,n,n,n,17
NS(=O)(=O)c1ccc(N2N=C(c3ccccc3)CC2c2cccc(Cl)c2)cc1 (stereo not drawn),n,n,n,24
CN(CC(=O)Nc1ccc(F)cc1)S(=O)(=O)c1ccc2c(c1)c(=O)n(C)c(=O)n2C,n,n,n,10
CCCOc1ccc(C(=O)Nc2ccc(C)cc2[N+](=O)[O-])cc1,n,n,n,x
Cc1nn2c(c1-c1ccc(Cl)cc1)N=C(c1ccco1)CC2c1ccccc1 (stereo not drawn),n,n,n,n
C#CCOCCOCCOCCNc1nc(N2CCN(C(=O)CCCCCCCCCCNC(=O)[C@H]([C@@H](C)CC)n3cc(CCCCCN)nn3)CC2)nc(N2CCN(C(=O)CCCCCCCCCCNC(=O)[C@H](CCCCN)n3cc(CCCC(=O)O)nn3)CC2)n1,n,n,n,22
FC(F)(F)c1cccc(CON=C2CCN(c3ncc(C(F)(F)F)cc3Cl)CC2)c1,n,n,n,n
